Results as given in ChEMBL document CHEMBL5303300, “EUbOPEN Chemogenomics Library - Multiplex” (2023).
“And” between values parts separate entries of the source, which are not always exact repeats. Identical values can stand only once.

System: Fibroblast
Assay: Multiplex assay against human fibroblast
Assay type: toxicity, cell-based
Details: number of replicates 2
Method in brief: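 Hoechst33342, BioTracker Green Microtubule Cytoskeleton Dye, MitoTracker Red and Annexin V Alexa Fluor 680 were added to live cells at seeding, and imaging on a CQ1 microscope at 37°C and 5% CO2 followed compound addition. Gating by CellPathfinder machine learning separated cells into Hoechst high-intensity objects or normal cells, then normal cells into healthy, pyknosed or fragmented nuclei, then pyknosed cells into mitotic or apoptotic. Per cents of healthy-nucleus cells are reported for the tubulin, mitochondrial-mass and membrane-permeability phenotypes.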

[1] = 12 h, 1 µM, compound concentration 1 uM
[2] = 12 h, 10 µM, compound concentration 10 uM
[3] = 24 h, 1 µM, compound concentration 1 uM
[4] = 24 h, 10 µM, compound concentration 10 uM
[5] = 48 h, 1 µM, compound concentration 1 uM
[6] = 48 h, 10 µM, compound concentration 10 uM

N=C(N)NCCC[C@H](NC(=O)COCC(c1ccccc1)c1ccccc1)C(=O)O.O=C(O)C(F)(F)F
Population Apoptotic (%) [1]: 42% and 45% | Population Fragmented Nuclei (%) [1]: 6% and 9% | Population Healthy Nuclei (%) [1]: 71% and 75% | Population Hoechst High Intensity Objects (%) [1]: 0% | Population Membrane Permeable-Phenotype (%) [1]: 5% and 3% | Population Mitochondria Different-Phenotype (%) [1]: 0% and 4% | Population Mitotic Cells (%) [1]: 57% and 54% | Population Normal (%) [1]: 100% | Population Pyknosed Nuclei (%) [1]: 22% and 14% | Population Tubulin-Different-Phenotype (%) [1]: 17% and 12% | Total Cell Count [1]: 172 and 221 | Population Apoptotic (%) [2]: 38% and 55% | Population Fragmented Nuclei (%) [2]: 9% and 10% | Population Healthy Nuclei (%) [2]: 79% and 71% | Population Hoechst High Intensity Objects (%) [2]: 0% | Population Membrane Permeable-Phenotype (%) [2]: 8% and 4% | Population Mitochondria Different-Phenotype (%) [2]: 0% | Population Mitotic Cells (%) [2]: 61% and 44% | Population Normal (%) [2]: 100% | Population Pyknosed Nuclei (%) [2]: 11% and 18% | Population Tubulin-Different-Phenotype (%) [2]: 17% and 7% | Total Cell Count [2]: 161 and 156 | Population Apoptotic (%) [3]: 63% and 48% | Population Fragmented Nuclei (%) [3]: 11% and 14% | Population Healthy Nuclei (%) [3]: 64% and 67% | Population Hoechst High Intensity Objects (%) [3]: 0% | Population Membrane Permeable-Phenotype (%) [3]: 2% and 4% | Population Mitochondria Different-Phenotype (%) [3]: 0% and 3% | Population Mitotic Cells (%) [3]: 36% and 51% | Population Normal (%) [3]: 100% | Population Pyknosed Nuclei (%) [3]: 23% and 18% | Population Tubulin-Different-Phenotype (%) [3]: 11% and 9% | Total Cell Count [3]: 171 and 247 | Population Apoptotic (%) [4]: 40% and 57% | Population Fragmented Nuclei (%) [4]: 14% and 16% | Population Healthy Nuclei (%) [4]: 71% and 70% | Population Hoechst High Intensity Objects (%) [4]: 0% | Population Membrane Permeable-Phenotype (%) [4]: 7% | Population Mitochondria Different-Phenotype (%) [4]: 1% and 0% | Population Mitotic Cells (%) [4]: 59% and 42% | Population Normal (%) [4]: 100% | Population Pyknosed Nuclei (%) [4]: 13% | Population Tubulin-Different-Phenotype (%) [4]: 16% and 11% | Total Cell Count [4]: 158 and 160 | Population Apoptotic (%) [5]: 69% and 74% | Population Fragmented Nuclei (%) [5]: 15% and 18% | Population Healthy Nuclei (%) [5]: 65% and 68% | Population Hoechst High Intensity Objects (%) [5]: 0% | Population Membrane Permeable-Phenotype (%) [5]: 7% and 4% | Population Mitochondria Different-Phenotype (%) [5]: 0% | Population Mitotic Cells (%) [5]: 30% and 25% | Population Normal (%) [5]: 100% | Population Pyknosed Nuclei (%) [5]: 19% and 12% | Population Tubulin-Different-Phenotype (%) [5]: 12% and 5% | Total Cell Count [5]: 172 and 253 | Population Apoptotic (%) [6]: 61% and 94% | Population Fragmented Nuclei (%) [6]: 17% and 18% | Population Healthy Nuclei (%) [6]: 70% and 71% | Population Hoechst High Intensity Objects (%) [6]: 0% | Population Membrane Permeable-Phenotype (%) [6]: 4% and 6% | Population Mitochondria Different-Phenotype (%) [6]: 0% | Population Normal (%) [6]: 100% | Population Pyknosed Nuclei (%) [6]: 11% and 10% | Population Tubulin-Different-Phenotype (%) [6]: 8% | Total Cell Count [6]: 151 and 170

Cn1cc(-n2cnc3c(NCc4nc5cc(Cl)c(Cl)cc5[nH]4)nc(N4CCOCC4)nc32)cn1
Population Apoptotic (%) [1]: 39% and 65% | Population Healthy Nuclei (%) [1]: 79% and 57% | Population Hoechst High Intensity Objects (%) [1]: 0% and 3% | Population Membrane Permeable-Phenotype (%) [1]: 7% | Population Mitochondria Different-Phenotype (%) [1]: 2% and 3% | Population Mitotic Cells (%) [1]: 60% and 34% | Population Normal (%) [1]: 100% and 96% | Population Pyknosed Nuclei (%) [1]: 15% and 19% | Population Tubulin-Different-Phenotype (%) [1]: 29% and 27% | Total Cell Count [1]: 211 and 225 | Population Apoptotic (%) [2]: 55% and 51% | Population Fragmented Nuclei (%) [2]: 10% and 19% | Population Healthy Nuclei (%) [2]: 59% and 60% | Population Hoechst High Intensity Objects (%) [2]: 0% | Population Membrane Permeable-Phenotype (%) [2]: 25% and 27% | Population Mitochondria Different-Phenotype (%) [2]: 3% and 5% | Population Mitotic Cells (%) [2]: 44% and 48% | Population Normal (%) [2]: 100% | Population Pyknosed Nuclei (%) [2]: 30% and 20% | Population Tubulin-Different-Phenotype (%) [2]: 74% and 81% | Total Cell Count [2]: 147 and 142 | Population Apoptotic (%) [3]: 89% and 85% | Population Fragmented Nuclei (%) [3]: 27% and 14% | Population Healthy Nuclei (%) [3]: 32% and 46% | Population Hoechst High Intensity Objects (%) [3]: 6% and 1% | Population Membrane Permeable-Phenotype (%) [3]: 12% | Population Mitochondria Different-Phenotype (%) [3]: 2% and 1% | Population Mitotic Cells (%) [3]: 10% and 14% | Population Normal (%) [3]: 93% and 98% | Population Pyknosed Nuclei (%) [3]: 40% and 38% | Population Tubulin-Different-Phenotype (%) [3]: 28% and 53% | Total Cell Count [3]: 229 and 205 | Population Apoptotic (%) [4]: 63% and 65% | Population Fragmented Nuclei (%) [4]: 10% and 19% | Population Healthy Nuclei (%) [4]: 62% and 59% | Population Hoechst High Intensity Objects (%) [4]: 0% | Population Membrane Permeable-Phenotype (%) [4]: 14% | Population Mitochondria Different-Phenotype (%) [4]: 6% and 13% | Population Mitotic Cells (%) [4]: 36% and 34% | Population Normal (%) [4]: 99% | Population Pyknosed Nuclei (%) [4]: 27% and 21% | Population Tubulin-Different-Phenotype (%) [4]: 79% and 85% | Total Cell Count [4]: 149 and 148 | Population Apoptotic (%) [5]: 93% and 94% | Population Fragmented Nuclei (%) [5]: 27% and 13% | Population Healthy Nuclei (%) [5]: 12% and 16% | Population Hoechst High Intensity Objects (%) [5]: 5% and 0% | Population Membrane Permeable-Phenotype (%) [5]: 12% and 29% | Population Mitochondria Different-Phenotype (%) [5]: 4% and 3% | Population Mitotic Cells (%) [5]: 6% and 5% | Population Normal (%) [5]: 94% and 99% | Population Pyknosed Nuclei (%) [5]: 60% and 69% | Population Tubulin-Different-Phenotype (%) [5]: 36% and 61% | Total Cell Count [5]: 218 and 190 | Population Apoptotic (%) [6]: 81% and 87% | Population Fragmented Nuclei (%) [6]: 15% and 19% | Population Healthy Nuclei (%) [6]: 35% and 38% | Population Hoechst High Intensity Objects (%) [6]: 1% and 0% | Population Membrane Permeable-Phenotype (%) [6]: 20% and 11% | Population Mitochondria Different-Phenotype (%) [6]: 22% and 19% | Population Mitotic Cells (%) [6]: 18% and 12% | Population Normal (%) [6]: 98% and 100% | Population Pyknosed Nuclei (%) [6]: 49% and 41% | Population Tubulin-Different-Phenotype (%) [6]: 74% and 78% | Total Cell Count [6]: 154 and 134

COc1ccc(NC(=O)c2ccc(-c3ccc(-c4noc(C)n4)cc3C)cc2)cc1OCCN(C)C.Cl
Population Apoptotic (%) [1]: 34% and 50% | Population Fragmented Nuclei (%) [1]: 23% and 26% | Population Healthy Nuclei (%) [1]: 60% and 51% | Population Hoechst High Intensity Objects (%) [1]: 0% | Population Mitochondria Different-Phenotype (%) [1]: 6% and 5% | Population Mitotic Cells (%) [1]: 65% and 50% | Population Normal (%) [1]: 100% and 99% | Population Pyknosed Nuclei (%) [1]: 15% and 21% | Population Tubulin-Different-Phenotype (%) [1]: 39% and 56% | Total Cell Count [1]: 247 and 176 | Population Fragmented Nuclei (%) [2]: 14% and 30% | Population Healthy Nuclei (%) [2]: 29% and 48% | Population Hoechst High Intensity Objects (%) [2]: 2% and 0% | Population Membrane Permeable-Phenotype (%) [2]: 14% and 7% | Population Mitochondria Different-Phenotype (%) [2]: 29% and 25% | Population Normal (%) [2]: 97% and 100% | Population Pyknosed Nuclei (%) [2]: 56% and 20% | Population Tubulin-Different-Phenotype (%) [2]: 82% and 72% | Total Cell Count [2]: 117 and 158 | Population Apoptotic (%) [3]: 46% and 65% | Population Fragmented Nuclei (%) [3]: 32% and 19% | Population Healthy Nuclei (%) [3]: 58% and 57% | Population Hoechst High Intensity Objects (%) [3]: 2% and 0% | Population Membrane Permeable-Phenotype (%) [3]: 4% and 6% | Population Mitochondria Different-Phenotype (%) [3]: 10% and 9% | Population Mitotic Cells (%) [3]: 53% and 34% | Population Normal (%) [3]: 97% and 99% | Population Pyknosed Nuclei (%) [3]: 9% and 22% | Population Tubulin-Different-Phenotype (%) [3]: 44% and 59% | Total Cell Count [3]: 288 and 170 | Population Apoptotic (%) [4]: 94% and 90% | Population Fragmented Nuclei (%) [4]: 13% and 26% | Population Healthy Nuclei (%) [4]: 16% and 10% | Population Hoechst High Intensity Objects (%) [4]: 0% | Population Mitochondria Different-Phenotype (%) [4]: 38% and 83% | Population Mitotic Cells (%) [4]: 5% and 9% | Population Normal (%) [4]: 100% | Population Pyknosed Nuclei (%) [4]: 69% and 62% | Population Tubulin-Different-Phenotype (%) [4]: 72% and 66% | Total Cell Count [4]: 108 and 116 | Population Apoptotic (%) [5]: 86% and 73% | Population Fragmented Nuclei (%) [5]: 25% and 32% | Population Healthy Nuclei (%) [5]: 62% and 60% | Population Hoechst High Intensity Objects (%) [5]: 0% and 1% | Population Membrane Permeable-Phenotype (%) [5]: 6% and 1% | Population Mitochondria Different-Phenotype (%) [5]: 6% and 5% | Population Mitotic Cells (%) [5]: 13% and 26% | Population Normal (%) [5]: 100% and 98% | Population Pyknosed Nuclei (%) [5]: 12% and 6% | Population Tubulin-Different-Phenotype (%) [5]: 36% and 23% | Total Cell Count [5]: 191 and 281 | Population Apoptotic (%) [6]: 95% and 96% | Population Fragmented Nuclei (%) [6]: 20% and 25% | Population Healthy Nuclei (%) [6]: 15% and 7% | Population Hoechst High Intensity Objects (%) [6]: 0% | Population Mitochondria Different-Phenotype (%) [6]: 18% and 25% | Population Mitotic Cells (%) [6]: 4% | Population Normal (%) [6]: 100% | Population Pyknosed Nuclei (%) [6]: 63% and 66% | Population Tubulin-Different-Phenotype (%) [6]: 81% and 87% | Total Cell Count [6]: 102 and 112

CS(=O)(=O)c1ccc(NC(=O)c2cccc(COc3ccc(Br)cc3CNCCO)c2)c(Cl)c1.O=CO
Population Apoptotic (%) [1]: 47% and 51% | Population Fragmented Nuclei (%) [1]: 11% | Population Healthy Nuclei (%) [1]: 64% and 70% | Total Cell Count [1]: 184 and 209 | Population Apoptotic (%) [2]: 56% | Population Fragmented Nuclei (%) [2]: 22% and 14% | Population Healthy Nuclei (%) [2]: 58% and 59% | Total Cell Count [2]: 327 and 259 | Population Apoptotic (%) [3]: 61% and 71% | Population Fragmented Nuclei (%) [3]: 11% | Population Healthy Nuclei (%) [3]: 60% and 68% | Population Pyknosed Nuclei (%) [3]: 19% | Total Cell Count [3]: 187 and 198 | Population Apoptotic (%) [4]: 57% and 85% | Population Fragmented Nuclei (%) [4]: 15% and 18% | Population Healthy Nuclei (%) [4]: 65% and 64% | Total Cell Count [4]: 227 and 235 | Population Apoptotic (%) [5]: 76% and 80% | Population Fragmented Nuclei (%) [5]: 16% and 17% | Population Healthy Nuclei (%) [5]: 64% and 70% | Population Pyknosed Nuclei (%) [5]: 19% | Total Cell Count [5]: 178 and 216 | Population Apoptotic (%) [6]: 85% and 87% | Population Fragmented Nuclei (%) [6]: 16% and 13% | Population Healthy Nuclei (%) [6]: 70% and 72% | Population Pyknosed Nuclei (%) [6]: 14% | Total Cell Count [6]: 211 and 226
